The chains are these.
B1: tRNA (parent)
chain: GUUCCGUUGGCGUAAUGGUAACGCGUCUCCCUCCUAAGGAGAAGACUGCGGGUUCGAGUCCCGUACGGAACG

Fewer inactive variants are shown than the library holds. Bounds are passed on as bounds.

Here are results for 38 variants from the RNAGym collection of RNA variant scans (doi:10.1126/science.aae0568).

This data set covers variants of B1. Briefly: yeast fitness relative to wild type (ratio to wild type); higher = fitter; tRNA-Arg(CCU), competitive growth, 37 C, YPD. The essentials:
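A pool of Saccharomyces cerevisiae strains, each with a tRNA-Arg(CCU) gene variant at the native genomic locus, was competed in YPD at 37°C for 24 hours across six parallel replicates. The variants had been chemically synthesised at a 3% per-site mutation rate over 69 sites, and gene amplicons before and after competition were read by 100-nucleotide paired-end sequencing. Darwinian fitness relative to wild type rested on changes in genotype frequencies. Genotypes required ≥ 100 starting reads, and estimates < 0.5 were set to 0.5.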
On to GUUCCGUUGGCGUAAUGGUAACGCGUCACCCUCCUAAGGAGAAGACUGCGGGUUCGAGUCCCGUUCGGAACG [U28A A65U], for which the yeast fitness turned out to be 0.642.

Regarding GUUCCGUUGGCGUAAUGGUAACGCGUCACCCUCCUAAGGAAAAGACUGCGGGUUCAAGUCCUGUACGGAACG [U28A G41A G56A C62U], the yeast fitness is no more than 0.5.

For the variant GUUCCGUUGGCGUAAUGGUAACGCGUCACCCUCCUAAGGAGGAGACUGCGGGUUCGAGUCCCGAACGGAACG [U28A A42G U64A], the yeast fitness was no more than 0.5.

Turning to GUUCCGUUGGCGUAAUGGUAACGCGUCACCCUCCUAAGGAGGAGACUGCGGGUUCGAGUCCCGUACGGAACG [U28A A42G], the yeast fitness was found to be 0.667.

Take GUUCCGUUGGCGUAAUGGUAACGCGUCACCCUCCUAAGGAGAAGACUGCGGGUUCCAGUCCCGUACUGAACG [U28A G56C G67U]: the yeast fitness is 0.525.

GUUCCGUUGGCGUAAUGGUAACGCGUCACCCUCCUAAGGAGAAGACUGCGGGUUCGAGUCCCGUACGGCACG [U28A A69C]: the yeast fitness turned out to be 0.88.

As for GUUCCGUUGGCGUAAUGGUAACGCGUCACCCUCCUAAGGAGAUGACUGCGGGUUCGAGUCCCGUUCGGAACG [U28A A43U A65U], the yeast fitness is no more than 0.5.

Consider GUUCCGUUGGCGUAAUGGUAACGCGUCACCCUCCUAAGGAGAAGAAUGCGGGUUCGAGUCCCGUACGGAACG [U28A C46A], for which the yeast fitness worked out at 0.846.

For GUUCCGUUGGCGUAAUGGUAACGCGUCACCCUCCUAAGGAGAAGAGUGCGGGUUCGAGUCCCGUACGGAACG [U28A C46G], the yeast fitness came out at 0.76.

For the variant GUUCCGUUGGCGUAAUGGUAACGCGUCACCCUCCUAAGGAGAAGACUGCGAGUUCGUGUCCCGUACGGAACG [U28A G51A A57U], the yeast fitness is 0.598.

Take GUUCCGUUGGCGUAAUGGUAACGCGUCACCCUCCUAAGGAGAGGACUGCGGGUUCGAGUCCCGUACGCAACG [U28A A43G G68C]: the yeast fitness came to 0.642.

Regarding GUUCCGUUGGCGUAAUGGUAACGCGUCAGCUUCCUAAGGAGAAGACUGCGGGUUCGAGUCCCGUACGAAACG [U28A C29G C31U G68A], the yeast fitness stood at 0.547.

As to GUUCCGUUGGCGUAAUGGUAACGCGUCAGCCUCCUAAGGAGAAGACUGCGAGUUCAAGUCCCGUAGGGAACG [U28A C29G G51A G56A C66G], the yeast fitness was no more than 0.5.

Regarding GUUCCGUUGGCGUAAUGGUAACGCGUCACUCUCCUAAGGAGAAGACUGCGGGUUCGAGUCCCGUACGGCACG [U28A C30U A69C], the yeast fitness amounted to 0.57.

With GUUCCGUUGGCGUAAUGGUAACGCGUCACCCUCCUAAGGAGAAGACUGCGGGUUCGUGUCCCGUACGGAACG [U28A A57U], the yeast fitness worked out at 0.598.

GUUCCGUUGGCGUAAUGGUAACGCGUCACCCUCCUAAGGAGAAGACUGCGGGUUGGAGUCCGGUACGGAACG [U28A C55G C62G]: the yeast fitness was no more than 0.5.

Take GUUCCGUUGGCGUAAUGGUAACGCGUCACCAUCCUAAGGAGCAGUCUGCGAGUUCGAGUCCCGUUCGGAACG [U28A C31A A42C A45U G51A A65U]: the yeast fitness was no more than 0.5.

In the case of GUUCCGUUGGCGUAAUGGUAACGCGUCACCCUCCUAAGGAGAAGACUGCGCGUUCGCGUCCCGUACGGAACG [U28A G51C A57C], the yeast fitness was found to be 0.53.

Turning to GUUCCGUUGGCGUAAUGGUAACGCGUCACCCUCCUAAGGAGAAGACUGCGGGUUCGAGUCCCCUACGGAACG [U28A G63C], the yeast fitness turned out to be 0.624.

With GUUCCGUUGGCGUAAUGGUAACGCGUCACCCUCCUAAGGAGGAGACUGCGGGUUCGAGUCCCGUAUCGAACG [U28A A42G C66U G67C], the yeast fitness is no more than 0.5.

On to GUUCCGUUGGCGUAAUGGUAACGCGUCACCCUCUUAAGGAGAAGACUGCGGAUUCGAGCCCCGUAUGGAACG [U28A C34U G52A U59C C66U], for which the yeast fitness was no more than 0.5.

Take GUUCCGUUGGCGUAAUGGUAACGCGUCACCCUCCUAAGGAGAAGAUUGCGGGUUCGAGUCCCGUACGGAGCG [U28A C46U A70G]: the yeast fitness came out at 0.634.

Take GUUCCGUUGGCGUAAUGGUAACGCGUCACCCUCCUAAGGAGAAGACUGCGGGUUCGAGUCCCGUAUGGAACG [U28A C66U]: the yeast fitness came out at 0.796.

On to GUUCCGUUGGCGUAAUGGUAACGCGUCACCCUCCUAAGGAGAAGACUGCGGGUUCCAGUCCCGUACGGAACG [U28A G56C], for which the yeast fitness was no more than 0.5.

On to GUUCCGUUGGCGUAAUGGUAACGCGUCACCCUCCUAAGGAGAAGACUGCGGCUUCGAGUCCCGUACGGAACG [U28A G52C], for which the yeast fitness is no more than 0.5.

On to GUUCCGUUGGCGUAAUGGUAACGCGUCAGCCUCCUAAGGAGAAGACUGCGGGUUCGAGUCCCGUACGGAACG [U28A C29G], for which the yeast fitness amounted to 0.558.

In the case of GUUCCGUUGGCGUAAUGGUAACGCGUCAACCUCCUAAGGAGAAGACUGCGGGUUCGAGUCCCGUACGGAACG [U28A C29A], the yeast fitness worked out at 0.598.

Regarding GUUCCGUUGGCGUAAUGGUAACGCGUCACUCUCCUAAGGAGAAGACUGCGGGUUAGAGUCCCGUACGGAACG [U28A C30U C55A], the yeast fitness is no more than 0.5.

For GUUCCGUUGGCGUAAUGGUAACGCGUCACCCUCCUAAGGAGGAGACUGCGGGUUCGAGUUCCGUACGGAACG [U28A A42G C60U], the yeast fitness was no more than 0.5.

Consider GUUCCGUUGGCGUAAUGGUAACGCGUCACCCUCCUAAGGAGGAGACUGCGGGUUAGAGUCCCGUAAGGAACG [U28A A42G C55A C66A], for which the yeast fitness is no more than 0.5.

For GUUCCGUUGGCGUAAUGGUAACGCGUCACCCUCCUAAGGAGAAGCAUGCGGGUUCGAGUCCCGUACGGAACG [U28A A45C C46A], the yeast fitness is no more than 0.5.

With GUUCCGUUGGCGUAAUGGUAACGCGUCACCCUCCUAAGGAAAAGACUGCGGGUUCGAGUCCCGUACAGAACG [U28A G41A G67A], the yeast fitness is no more than 0.5.

As for GUUCCGUUGGCGUAAUGGUAACGCGUCAGCCUUGUAAGGAGUAGACUGCGGGUUCGAAUCCCGUACGGAACG [U28A C29G C33U C34G A42U G58A], the yeast fitness was no more than 0.5.

Take GUUCCGUUGGCGUAAUGGUAACGCGUCAACCUCCUAGGGAGAAGACUGCGGGUUCGAGUCCCGUACGGAACG [U28A C29A A37G]: the yeast fitness is no more than 0.5.

Regarding GUUCCGUUGGCGUAAUGGUAACGCGUCACCCUCCUAAGGAGAAGACUGCGGGUUCGAGUCCCGUACGGAGCG [U28A A70G], the yeast fitness came to 0.904.

For the variant GUUCCGUUGGCGUAAUGGUAACGCGUCACCCUCCUAAGGAGAAAACUGCGGGUUCGAGUCCCGUACGAAACG [U28A G44A G68A], the yeast fitness is 0.544.

For the variant GUUCCGUUGGCGUAAUGGUAACGCGUCACCAUCCUAAGGAGAAGACUGCGCGUUCGAGUCCCGUACGGAACG [U28A C31A G51C], the yeast fitness was no more than 0.5.

As to GUUCCGUUGGCGUAAUGGUAACGCGUCACCGUCCUAAGGAGAAGACUGCGGGUUAGAGUCCCGUACGCAACG [U28A C31G C55A G68C], the yeast fitness was no more than 0.5.
